Test results: ChEMBL document CHEMBL1126285, “Novel benzothiophene-, benzofuran-, and naphthalenecarboxamidotetrazoles as potential antiallergy agents” (J Med Chem, 1992)

How the values were obtained:
Homo sapiens [1] = species: Homo sapiens; assay: Evaluated for the inhibition of human basophil histamine release stimulated by anti-Immunoglobulin E (IgE) at a concentration of 10 uM; inactive; assay type: functional
Summary of the method: (§1)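 Whole blood from well-characterized allergic donors; after red-cell sedimentation, leukocytes were washed and resuspended in buffer, preincubated with compound, then challenged with anti-IgE. Histamine was read by automated fluorometric assay, with inhibition taken against anti-IgE-challenged nondrug controls. IC50 runs used 3-fold steps over 1-100 μM.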

[2] = Compound was evaluated for the inhibition of superoxide (O2 -) anion release from human neutrophils at 100 uM; inactive; assay type: functional
Summary of the method: (§2)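 Neutrophil preparations (~98% purity) were isolated by Ficoll-Hypaque gradient centrifugation of anticoagulant-treated venous blood and stimulated with serum-opsonized zymosan. Respiratory burst was read as superoxide-mediated reduction of cytochrome C.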

[3] = Compound was evaluated for the inhibition of human basophil histamine release stimulated by anti-Immunoglobulin E (IgE) at a concentration of 33 uM; inactive; assay type: functional; summary of the method: as §1
Homo sapiens [4] = species: Homo sapiens; assay: Evaluated for the inhibition of human basophil histamine release stimulated by anti-Immunoglobulin E (IgE) at a concentration of 33 uM; assay type: functional; summary of the method: as §1
Homo sapiens [5] = species: Homo sapiens; assay: Evaluated for the inhibition of human basophil histamine release stimulated by anti-Immunoglobulin E (IgE) at a concentration of 10 uM; assay type: functional; summary of the method: as §1
Homo sapiens [6] = species: Homo sapiens; assay: Evaluated for the inhibition of superoxide (O2 -) anion release from human neutrophils; assay type: functional; summary of the method: as §2
Homo sapiens [7] = species: Homo sapiens; assay: Inhibition of anti-IgE stimulated release of Thromboxane B2 (TXB2) from human chopped lung by 50% of control value; assay type: functional
Summary of the method: (§3)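 Human lung tissue (~400 mg portions) was incubated 10 min in Tyrode's buffer at 37 °C, dosed with drug or vehicle, and challenged 10 min later with anti-IgE (final 3:1000) for 30 min. Supernatant leukotrienes or thromboxane were measured by RIA kits, giving the concentration for 50% inhibition of control release.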

Homo sapiens [8] = species: Homo sapiens; assay: Inhibition of anti-IgE stimulated release of histamine from human chopped lung by 50% of control value; assay type: functional
Summary of the method: (§4)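 Human lung tissue was washed, and ~400 mg portions were placed in 37 °C buffer. After 10 min in Tyrode's buffer, drug or vehicle was added; 10 min later, tissue was challenged with anti-IgE (final dilution 3:1000) for 30 min. Supernatant histamine was assayed, giving the concentration for 50% inhibition versus control.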

Homo sapiens [9] = species: Homo sapiens; assay: Inhibition of anti-IgE stimulated release of leukotriene C4/D4 (LTC4/D4) from human chopped lung by 50% of control value; assay type: functional; summary of the method: as §3
[10] = target: T1, Eosinophil peroxidase (Homo sapiens) (UniProt P11678); assay: Compound was evaluated for the inhibition of serum-opsonized zymosan stimulated eosinophil peroxidase release from human eosinophil; Inactive; assay type: functional; conditions: concentration not given here
T1 sequence (whole entry): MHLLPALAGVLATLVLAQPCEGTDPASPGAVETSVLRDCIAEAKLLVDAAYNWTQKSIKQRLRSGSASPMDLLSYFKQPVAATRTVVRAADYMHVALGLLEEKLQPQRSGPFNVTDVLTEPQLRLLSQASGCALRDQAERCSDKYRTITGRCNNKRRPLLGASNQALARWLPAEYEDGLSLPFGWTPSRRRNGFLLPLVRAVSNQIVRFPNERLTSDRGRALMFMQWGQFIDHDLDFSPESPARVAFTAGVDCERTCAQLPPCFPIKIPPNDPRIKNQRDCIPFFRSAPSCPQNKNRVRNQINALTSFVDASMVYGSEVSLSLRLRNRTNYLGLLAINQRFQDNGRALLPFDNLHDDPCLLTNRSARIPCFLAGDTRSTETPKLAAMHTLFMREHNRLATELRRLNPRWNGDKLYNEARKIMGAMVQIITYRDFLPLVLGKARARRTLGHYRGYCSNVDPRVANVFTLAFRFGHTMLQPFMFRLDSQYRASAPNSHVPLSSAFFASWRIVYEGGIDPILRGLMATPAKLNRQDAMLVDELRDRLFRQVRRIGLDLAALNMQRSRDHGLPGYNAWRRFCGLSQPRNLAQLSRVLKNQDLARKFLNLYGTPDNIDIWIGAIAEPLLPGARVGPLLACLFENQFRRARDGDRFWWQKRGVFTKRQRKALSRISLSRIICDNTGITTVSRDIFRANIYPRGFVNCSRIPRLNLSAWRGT

[11] = Compound was evaluated for the inhibition of anti-IgE stimulated histamine release from human basophil; assay type: functional; summary of the method: as §1
[12] = Concentration inhibiting anti-IgE stimulated release of histamine from human chopped lung by 50% of control value; assay type: functional, tissue-based; summary of the method: as §4
Homo sapiens [13] = species: Homo sapiens; assay: Compound was evaluated for the inhibition of anti-IgE stimulated TXB2 release from human basophil; assay type: functional
Homo sapiens [14] = species: Homo sapiens; assay: Compound was evaluated for the inhibition of serum-opsonized zymosan stimulated TXB2 release from human neutrophil; assay type: functional
Summary of the method: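 Human polymorphonuclear leukocytes (~98% neutrophils) came from anticoagulant-treated venous blood via Ficoll-Hypaque centrifugation. They were stimulated with serum-opsonized zymosan, and TxB2 release was measured by radioimmunoassay.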

[15] = Concentration inhibiting anti-IgE stimulated release of leukotriene C4/D4 (LTC4/D4) from human chopped lung by 50% of control value; assay type: functional, tissue-based; summary of the method: as §3
[16] = Compound was evaluated for the inhibition of serum-opsonized zymosan stimulated superoxide (O2-) release from human eosinophil; assay type: functional
Summary of the method: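 Eosinophils were enriched above 95% purity by discontinuous Percoll gradient centrifugation after Ficoll-Hypaque separation of venous blood leukocytes. Cells were stimulated with serum-opsonized zymosan, and superoxide was measured as cytochrome C reduction.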

[17] = Compound was evaluated for the inhibition of serum-opsonized zymosan stimulated superoxide (O2-) release from human neutrophil; assay type: functional; summary of the method: as §2

Compound | IC50 (Homo sapiens [6]) | inhibition at 10 µM (Homo sapiens [1]) | inhibition at 33 µM (Homo sapiens [4]) | inhibition at 10 µM (Homo sapiens [5]) | other results
Cc1ccc2sc(C(=O)Nc3nn[nH]n3)c(OC(C)C)c2c1 | – | < 25% | – | – | inhibition at 100 µM [2]: < 5%; inhibition at 33 µM [3]: < 25%
CC(C)Oc1c(C(=O)Nc2nn[nH]n2)sc2ccc([N+](=O)[O-])cc12 | – | < 25% | 53% | – | inhibition at 100 µM [2]: < 5%
COc1ccc2c(OC(C)C)c(C(=O)Nc3nn[nH]n3)ccc2c1 | – | – | 72.7% | 31.3% | –
COc1ccc2sc(C(=O)Nc3nn[nH]n3)c(OC)c2c1 | > 100 µM | – | 97.3% | 59.8% | –
CC(C)Oc1c(C(=O)Nc2nn[nH]n2)sc2ccc(Cl)cc12 | > 100 µM | – | 92% | 73% | –
CC(C)Oc1c(C(=O)Nc2nn[nH]n2)sc2ccc(Oc3ccccc3)cc12 | > 100 µM | < 25% | 55% | – | –
CCCc1c2oc(C(=O)O)cc(=O)c2cc2c(=O)cc(C(=O)O)n(CC)c12 [NEDOCROMIL] | – | < 25% | – | – | inhibition at 33 µM [3]: < 25%
CCOc1c(C(=O)Nc2nn[nH]n2)sc2ccc(OC)cc12 | > 100 µM | – | 98% | 92.5% | –
COc1ccc2oc(C(=O)Nc3nn[nH]n3)c(OC(C)C)c2c1 | > 100 µM | < 25% | 43.3% | – | –
COc1ccc2ccc(C(=O)Nc3nn[nH]n3)c(OC(C)C)c2c1 | > 100 µM | – | 90.5% | 51% | –
COc1ccc2sc(C(=O)Nc3nn[nH]n3)c(OC(C)(C)C)c2c1 | > 100 µM | – | 100% | 62% | –

Continued, in another order:

IC50 (Homo sapiens [6]) | Compound | inhibition at 10 µM (Homo sapiens [1]) | inhibition at 33 µM (Homo sapiens [4]) | inhibition at 10 µM (Homo sapiens [5]) | other results
40 µM | COc1cc2sc(C(=O)Nc3nn[nH]n3)c(OCc3ccccc3)c2cc1OC | – | 90.7% | 90.3% | IC50 (Homo sapiens [7]): < 0.74 µM; IC50 (Homo sapiens [8]): 2.5 µM; IC50 (Homo sapiens [9]): 1.3 µM
> 100 µM | CC(C)Oc1c(C(=O)Nc2nn[nH]n2)sc2ccccc12 | – | 65.8% | 27.5% | –
42.5 µM | COc1ccc2c(OC(C)C)c(C(=O)Nc3nn[nH]n3)oc2c1 | – | 99.5% | 77% | –
> 100 µM | COc1ccc2c(c1)c(OC(C)C)c(C(=O)Nc1nn[nH]n1)n2-c1ccccc1 | – | 82% | 46% | IC50 (Homo sapiens [7]): 12 µM; IC50 (Homo sapiens [8]): 11 µM; IC50 (Homo sapiens [9]): 12 µM
5.7 µM | COc1cc2sc(C(=O)Nc3nn[nH]n3)c(Oc3ccccc3)c2cc1OC | – | 93.6% | 96% | IC50 (Homo sapiens [7]): < 0.75 µM; IC50 (Homo sapiens [8]): 4.9 µM; IC50 (Homo sapiens [9]): 9.7 µM
47.8 µM | CC(C)Oc1c(C(=O)Nc2nn[nH]n2)sc2ccc(O)cc12 | < 25% | 86% | – | –
37 µM | COc1ccc2c(OC(C)C)c(C(=O)Nc3nn[nH]n3)sc2c1 | – | 88.6% | 92% | IC50 (Homo sapiens [7]): 0.3 µM; IC50 (Homo sapiens [8]): 0.9 µM; IC50 (Homo sapiens [9]): 0.4 µM
10.1 µM | COc1ccc2sc(C(=O)Nc3nn[nH]n3)c(Oc3ccccc3)c2c1 | – | 91.3% | 96.3% | IC50 (Homo sapiens [7]): 4.9 µM; IC50 (Homo sapiens [8]): 3.5 µM; IC50 (Homo sapiens [9]): 1.1 µM
> 100 µM | CC(C)Oc1c(C(=O)Nc2nn[nH]n2)sc2ccc(OCc3ccccc3)cc12 | < 25% | 41.6% | – | –
17.7 µM | COc1cc2sc(C(=O)Nc3nn[nH]n3)c(OC(C)C)c2cc1OC | – | 81.7% | 80% | IC50 (Homo sapiens [7]): < 0.75 µM; IC50 (Homo sapiens [8]): 4.5 µM; IC50 (Homo sapiens [9]): 0.3 µM
> 100 µM | COc1cccc2c(OC(C)C)c(C(=O)Nc3nn[nH]n3)sc12 | < 25% | < 25% | – | –
> 100 µM | COc1ccc2c(OC(C)C)c(C(=O)Nc3nn[nH]n3)sc2c1Cl | < 25% | – | – | inhibition at 33 µM [3]: < 25%
23.4 µM | COc1ccc2sc(C(=O)Nc3nn[nH]n3)c(OCc3ccccc3)c2c1 | – | 84.5% | 80.8% | –
14.5 µM | COc1ccc2sc(C(=O)Nc3nnn[nH]3)c(OC(C)C)c2c1 | – | 97.3% | 94.7% | inhibition [10]: < 20%; IC50 [11]: 1.1 µM; IC50 [12]: 2.3 µM; IC50 (Homo sapiens [13]): 0.2 µM; IC50 (Homo sapiens [14]): 4.5 µM; IC50 [15]: 0.3 µM; IC50 [16]: 5.5 µM; IC50 [17]: 14.5 µM; IC50 (Homo sapiens [7]): 0.3 µM
